Compound activity from PubChem.
This is a sample that favours compounds with a hit; in the whole collection about 2.1% have one here.
DENV2 CPE rescue – DENV2-induced cell death inhibition; DENV2-infected cells, cytopathic effect rescue, plate reader; CPE inhibition, % at 9.99 µM; actives 1.7% (n = 350,000); AID 651640; in the data active means CPE inhibition above about 20%, passing the limit was not always enough; inconclusive means no clear call, values can overlap the other calls; tested in BHK-21 cells;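 further: 0% = median of neutral control wells and 100% = median of positive control wells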
XiGFP reactiv – activators of X-chromosome reactivation in mouse fibroblasts. XiGFP mouse fibroblasts, % GFP-positive cells imaging, 3 d; cells co-treated with 5-aza-dC sensitizer; scaled so ellipticine positive control = 100%. actives 0.055% (n = 360,000). AID 743238. activation, % at 7.58 µM;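 active means mean normalized replicate activation at least 10% and every replicate at or above 10%; inconclusive means only one of the two criteria met; inactive means mean below 10% and not all replicates reach 10%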;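 further: 0% = median of on-plate neutral control wells and 100% = ellipticine 6 µM median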
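Material: XiGFP fibroblasts, SV40-immortalized; Buffer or medium: DMEM containing 5-aza-dC; Compound dosing: single point; Times: 3 days compound exposure.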
Cneo AK release – causes C. neoformans cell lysis; actives 0.2% (n = 360,000); AID 651654; lysis activity, % at 15 µM; adenylate kinase release luminescence, 4 h; normalised: neutral wells 0, clomiphene wells 100;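 active means mean lysis activity across replicates of at least 80%, whatever share of replicates individually reach that level; inactive means mean lysis activity below 80%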
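Material – Cryptococcus neoformans yeast cells · Quantity – 5 × 10^6 yeast cells/mL · Buffer or medium – YPD medium · Compound – single dose · Timing – 4 h static compound exposure, 37 °C, read 1 h post-reagent · Signal – adenylate kinase release luminescence · Read-out basis – lysis from increased AK signal · Benchmarks – Clomiphene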
C2C12 statin – protects C2C12 myotubes from simvastatin toxicity. ATP luminescence, 48 h; scaled: DMSO 0, geranylgeraniol control 100. rescue of ATP level, % at 7.49 µM. actives 0.78% (n = 330,000). AID 602340;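 active means mean ATP rescue above about 67%, or every replicate alone reaching that limit, limit read from the data, passing the limit was not always enough; inconclusive means no clear call, values can overlap the other calls; inactive means mean under the limit and some replicate under it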;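 further: myotubes were challenged with 10 µM simvastatin during compound exposure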
The depositor's hits bear a star; ? = inconclusive; . = not tested or not shown; ! = not active in a repeat.

SMILES | DENV2 CPE rescue | XiGFP reactiv | Cneo AK release | C2C12 statin
CC(=O)N1CCCCN2[C@H](CO)[C@@H](c3ccc(C#Cc4ccccc4F)cc3)[C@@H]2C1 | 11.9 | 0.0 | 1.6 | .
C[C@H](CO)N1C[C@H](C)[C@H](CN(C)S(=O)(=O)c2ccccc2F)Oc2cc(-c3ccccc3)ccc2S1(=O)=O | -6.5 | 0.0 | -5.5 | -100.1
COc1ccc(S(=O)(=O)Nc2ccc3c(c2)C(=O)N([C@@H](C)CO)C[C@@H](C)[C@@H](CN(C)S(=O)(=O)c2ccc(Cl)cc2)OCCCC[C@H](C)O3)cc1 | 35.4* | 0.1 | -14.2 | .
C[C@H](CO)N1C[C@H](C)[C@@H](CN(C)C(=O)Nc2cccc3ccccc23)Oc2c(NS(=O)(=O)c3cccs3)cccc2C1=O | -5.9 | -0.2 | -1.9 | 20.1
CC(C)(C)[C@@H]1C=C(C(=O)N2CCCC2)O[C@H](OCc2ccc(CO)cc2)C1 | -9.3 | . | 1.2 | .
COc1ccc2c3c(n(C)c2c1)[C@@H](CO)N(C(=O)Cc1ccccn1)CC31CN(CC2CCCC2)C1 | -5.0 | 0.0 | . | .
COc1ccccc1C(=O)N1CCN(Cc2c[nH]c3ccccc23)CC1 | -1.8 | 0.1 | -0.3 | 16.1
Cc1ccccc1NS(=O)(=O)c1ccc(C(=O)N2CCN(S(=O)(=O)c3ccccc3)CC2)cc1 | ? | 0.0 | 0.3 | 20.9
CC(C)(C)CNC(=O)c1cccc2c1C(=O)c1ccc(N3CCCC3)cc1S2(=O)=O | 29.1* | 0.0 | -1.2 | 8.7
CCCn1c(COc2ccccc2)nc2ccccc21 | -1.7 | -0.1 | 12.5 | 8.1
COc1ccc(NC(=O)Nc2ccc3c(c2)CC(=O)N([C@H](C)CO)C[C@H](C)[C@H](CN(C)Cc2ccc4c(c2)OCO4)O3)cc1 | 3.2 | -0.2 | 3.4 | -5.7
O=C(N[C@@H]1CC[C@@H](CCn2cc(C3(O)CCCC3)nn2)O[C@@H]1CO)C1CCCC1 | -7.7 | 0.3 | 0.4 | -0.2
C[C@@H]1CN([C@@H](C)CO)C(=O)c2cc(NC(=O)Nc3cccc4ccccc34)ccc2O[C@@H]1CN(C)S(C)(=O)=O | -4.4 | -0.9 | 2.9 | 1.6
C[C@@H]1CN([C@@H](C)CO)C(=O)c2cccc(NS(=O)(=O)c3cccs3)c2O[C@@H]1CN(C)CC1CCCCC1 | 10.6 | -1.0 | 2.8 | 3.1
COc1ccc(COc2ccccc2C(N)=O)cc1F | 7.5 | -0.1 | 2.6 | 109.3*
C=CCc1ccccc1OCCCCN1CCCC1 | . | . | 2.0 | 80.2*
Cc1ccc(S(=O)(=O)Nc2ccc3c(c2)C(=O)N([C@H](C)CO)C[C@@H](C)[C@H](CN(C)S(=O)(=O)c2ccc(Cl)cc2)O3)cc1 | 43.0* | -1.0 | . | .
COc1ccc(C(=O)NCCc2cc3ccc(C)c(C)c3[nH]c2=O)cc1OC | 1.1 | 0.0 | . | .
CCOc1nc(Nc2ccc(F)cc2)nc(N2CCN(c3ccc(OC)cc3)CC2)n1 | . | . | -1.6 | 109.5*
O=C(CN1CCOCC1)N1CCCCN2[C@H](C1)[C@H](c1ccc(C#Cc3ccccc3F)cc1)[C@@H]2CO | 43.2* | 0.2 | -1.1 | 23.4
C[C@@H]1CN([C@H](C)CO)C(=O)Cc2cc(NC(=O)Nc3ccccc3)ccc2O[C@@H]1CN(C)C(=O)NC1CCCCC1 | 34.8* | -0.3 | 5.3 | 1.3
CCCNC(=O)[C@@H]1[C@@H](CO)[C@@H]2Cn3c(ccc(-c4cccc(F)c4)c3=O)[C@@H]2N1C(=O)CC | -14.6 | 0.0 | -3.0 | -7.2
CCSc1ncc(/C=N/Nc2ccccc2)n1C | . | . | -0.3 | 91.8*
COc1ccc2c3c(n(C)c2c1)[C@H](CO)N(C)CC31CCN(C(=O)CN2CCOCC2)CC1 | 52.9* | 0.0 | . | .
COc1cccc(S(=O)(=O)Nc2ccc3c(c2)C(=O)N(C)C[C@H](OC)[C@H](C)CN(C(=O)Cc2cccnc2)[C@@H](C)CO3)c1 | 1.4 | 0.1 | -1.2 | 20.7
SMILES | DENV2 CPE rescue | XiGFP reactiv | Cneo AK release | C2C12 statin
C[C@H]1CN([C@@H](C)CO)C(=O)c2cc(NC(=O)CCN3CCOCC3)ccc2O[C@@H]1CN(C)C(=O)Nc1ccc2c(c1)OCO2 | -1.9 | 0.0 | 1.1 | -0.7
O=C1OC(Oc2ccccc2)(c2ccccc2)c2ccccc21 (stereo unspecified) | . | . | -1.2 | 13.4
C[C@H]1CN([C@@H](C)CO)C(=O)c2cc(NC(=O)Cn3cnnn3)ccc2O[C@@H]1CN(C)Cc1ccc2c(c1)OCO2 | -0.1 | -0.1 | 3.3 | 3.7
CCC(=O)N1[C@H](C#N)[C@@H](c2ccccc2-c2ccccc2)[C@@H]1CO | 16.0 | 0.2 | . | .
COc1cccc(-c2ccc([C@H]3[C@H](CO)N4C(=O)CN(C(=O)C5CC5)C[C@@H]34)cc2)c1 | 29.4* | 0.0 | . | .
CCOC(=O)/C(=C/C=C1\Sc2ccccc2N1CC)C(C)=O | . | . | -1.0 | -6.6
COc1ccc(C(=O)c2cn[nH]c2-c2cc(Cl)ccc2O)cc1 | . | . | 0.9 | 144.1*
Cc1nn(C)c(C)c1S(=O)(=O)NCc1cccs1 | . | . | 0.2 | 81.9*
O=C(COc1cc(=O)n2c(n1)SCCC2)c1ccccc1 | . | . | -3.8 | 114.2*
Nc1ccc2ccccc2c1C(=O)c1ccccc1 | 57.0* | 0.3 | 0.7 | 9.0
C[C@@H]1CCCCO[C@@H](CN(C)S(C)(=O)=O)[C@H](C)CN([C@@H](C)CO)C(=O)c2cc(NC(=O)Cc3ccccc3)ccc2O1 | 51.7* | -0.7 | -0.4 | -3.1
COc1ccc(-c2ccc([C@@H]3[C@@H](CO)N4CCCCN(CC5CCOCC5)C[C@H]34)cc2)cc1 | 47.7* | 0.1 | -0.5 | 2.6
Cc1nnc(Nc2ccc(C(=O)O)cc2)[nH]c1=O | -2.3 | 0.0 | . | .
CN(C)CCCN1c2ccccc2Sc2ccc3ccccc3c21 | 42.6* | 0.6 | . | .
CCC(=O)N1[C@@H](CO)[C@@H](c2ccc(-c3ccc(F)cc3)cc2)[C@@H]1CNC(C)=O | -16.9 | -0.1 | 0.5 | -7.4
Cc1ccc(S(=O)(=O)N(C)C[C@H]2OCCCC[C@H](C)Oc3ccc(NC(=O)Nc4cccc5ccccc45)cc3C(=O)N([C@H](C)CO)C[C@@H]2C)cc1 | -0.1 | 0.4 | 1.0 | .
C[C@H]1CN([C@@H](C)CO)S(=O)(=O)c2ccc(C3=CCCC3)cc2O[C@H]1CN(C)CC1CC1 | 5.4 | -0.9 | 3.9 | -6.9
